Results published in ChEMBL document CHEMBL2434823, “Design, synthesis and biological activities of some 7-aminocephalosporanic acid derivatives” (Eur J Med Chem, 2013).
pIC50: −log10 of the molar value. The source made the active and inactive calls. The calls are words filed in the database; no cut-off is given here.

Columns and labels:
[1] = target: Urease (Canavalia ensiformis) (UniProt P07374); assay: Inhibition of jack bean urease using urea as substrate assessed as ammonia production at 250 ug/ml after 15 mins relative to control
Urease (Canavalia ensiformis), sequence (P07374 whole entry, looked up): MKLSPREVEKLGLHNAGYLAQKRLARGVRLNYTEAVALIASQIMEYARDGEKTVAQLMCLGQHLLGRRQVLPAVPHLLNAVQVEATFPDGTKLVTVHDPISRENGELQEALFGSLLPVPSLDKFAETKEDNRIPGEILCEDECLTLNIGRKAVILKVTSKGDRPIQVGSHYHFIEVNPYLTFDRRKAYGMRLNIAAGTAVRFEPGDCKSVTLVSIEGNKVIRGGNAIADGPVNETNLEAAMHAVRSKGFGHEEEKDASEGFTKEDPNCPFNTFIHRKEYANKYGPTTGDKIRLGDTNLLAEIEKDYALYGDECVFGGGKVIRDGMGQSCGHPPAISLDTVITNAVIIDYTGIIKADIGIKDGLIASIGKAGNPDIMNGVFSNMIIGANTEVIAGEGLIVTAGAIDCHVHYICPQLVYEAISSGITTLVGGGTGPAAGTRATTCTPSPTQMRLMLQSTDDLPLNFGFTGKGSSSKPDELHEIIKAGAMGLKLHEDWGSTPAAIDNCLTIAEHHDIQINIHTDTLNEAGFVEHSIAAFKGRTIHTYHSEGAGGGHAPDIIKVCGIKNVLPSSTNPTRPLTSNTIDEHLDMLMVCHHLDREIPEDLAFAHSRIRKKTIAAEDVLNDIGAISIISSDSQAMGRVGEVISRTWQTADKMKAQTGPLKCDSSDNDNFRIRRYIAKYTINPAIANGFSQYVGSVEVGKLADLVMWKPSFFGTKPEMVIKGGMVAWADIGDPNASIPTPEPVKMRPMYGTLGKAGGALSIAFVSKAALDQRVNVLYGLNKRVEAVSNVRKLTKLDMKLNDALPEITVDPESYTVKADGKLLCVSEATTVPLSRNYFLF
How it was run: (§1)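 Jack bean urease in pH 8.2 buffer (100 mM urea, 0.01 M K2HPO4, 1 mM EDTA, 0.01 M LiCl) was incubated with compound for 15 min at room temperature. Ammonia was measured by the indophenol method (phenol/nitroprusside, then NaOH/NaOCl) at A625 after 20 min. Inhibition % = 100 − (OD test/OD control)×100. […] Thiourea was the standard.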

[2] = test system: Saccharomyces cerevisiae; assay: Antimicrobial activity against Saccharomyces cerevisiae RSKK 251; assay type: functional
[3] = test system: Mycolicibacterium smegmatis; assay: Antimicrobial activity against Mycobacterium smegmatis ATCC 607; assay type: functional
[4] = test system: Candida albicans; assay: Antimicrobial activity against Candida albicans ATCC 60193; assay type: functional
[5] = test system: Enterococcus faecalis; assay: Antimicrobial activity against Enterococcus faecalis ATCC 29212; assay type: functional
How it was run: (§2)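 Compound stocks were 20.000 µg/mL in hexane. DMSO diluted 1:10 served as the solvent control, and ampicillin was the reference drug.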

[6] = test system: Bacillus cereus; assay: Antimicrobial activity against Bacillus cereus 702 Roma; assay type: functional; how it was run: as §2
[7] = test system: Staphylococcus aureus; assay: Antimicrobial activity against Staphylococcus aureus ATCC 25923; assay type: functional; how it was run: as §2
[8] = test system: Yersinia pseudotuberculosis; assay: Antimicrobial activity against Yersinia pseudotuberculosis ATCC 911; assay type: functional
How it was run: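 Compounds were dissolved in […] as 20.000 µg/mL stocks. Ampicillin (10 µg) was the reference antibacterial, and DMSO diluted 1:10 was the solvent control.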

[9] = test system: Pseudomonas aeruginosa; assay: Antimicrobial activity against Pseudomonas aeruginosa ATCC 43288; assay type: functional; how it was run: as §2
[10] = Inhibition of Bacillus cereus metallo beta-lactamase assessed as nitrocefin substrate hydrolysis after 20 mins
How it was run: (§3)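 Commercial B. cereus metallo-β-lactamase (1.5 µM solution) was combined with nitrocefin (150 µM solution) and compound in 25 mM PIPES pH 7.0 containing 100 µM ZnSO4. A486 was read continuously for 20 min at 37 °C. Residual activity was taken relative to the no-inhibitor control, in triplicate. Screening used 1 mM final; IC50 came from a concentration series. HgCl2 was the positive control.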

[11] = test system: Bacillus cereus; assay: Inhibition of Bacillus cereus metallo beta-lactamase assessed as nitrocefin substrate hydrolysis at 1 mM after 20 mins; how it was run: as §3
[12] = target: Urease (Canavalia ensiformis, UniProt P07374); assay: Inhibition of jack bean urease using urea as substrate assessed as ammonia production after 15 mins; how it was run: as §1
Urease, sequence (P07374 whole entry): as the sequence (P07374 whole entry, looked up) above

[13] = target: Urease (Canavalia ensiformis) (UniProt P07374); assay: Inhibition of jack bean urease using urea as substrate assessed as ammonia production at 100 ug/ml after 15 mins relative to control
[14] = test system: Saccharomyces cerevisiae; assay: Antimicrobial activity against Saccharomyces cerevisiae RSKK 251 at 5 ug; assay type: functional; conditions: read-out: IZ
How it was run: (§4)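 Compounds were dissolved in […] as 20.000 µg/mL stocks. Fluconazole (5 µg) was the reference antifungal, and DMSO diluted 1:10 was the solvent control.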

[15] = test system: Candida albicans; assay: Antimicrobial activity against Candida albicans ATCC 60193 at 5 ug; assay type: functional; conditions: read-out: IZ; how it was run: as §4

Compound	inhibition [1] [%]	inhibition zone (IZ) [2]	inhibition zone (IZ) [3]	inhibition zone (IZ) [4]	inhibition zone (IZ) [5]	inhibition zone (IZ) [6]	inhibition zone (IZ) [7]	inhibition zone (IZ) [8]	inhibition zone (IZ) [9]	pIC50 [10]	inhibition [11] [%]	pIC50 [12]	inhibition [13] [%]	zone of inhibition at 5 µg/disc [14] [mm]	zone of inhibition at 5 µg/disc [15] [mm]
O=S(=O)(Cl)c1ccc(NC(=S)Nc2ccccc2)cc1	21	15 mm	inactive	8 mm	inactive	inactive	6 mm	inactive	inactive						
CC(=O)OCC1=C(C(=O)O)N2C(=O)[C@@H](NS(=O)(=O)c3ccc(NC(=O)Nc4ccccc4)cc3)[C@H]2SC1		8 mm	10 mm	8 mm	8 mm	10 mm	15 mm	8 mm	6 mm						
O=S(=O)(Cl)c1ccc(/N=c2/sc(-c3ccc(Cl)cc3)cn2Cc2ccccc2)cc1		20 mm	10 mm	10 mm	18 mm	6 mm	16 mm	inactive	inactive						
MERCURIC CHLORIDE [listing 1 of 2 here]										4.03					
CC(=O)OCC1=C(C(=O)O)N2C(=O)[C@@H](NS(=O)(=O)c3ccc(/N=c4/sc(-c5ccc(Cl)cc5)cn4-c4ccccc4)cc3)[C@H]2SC1	15	14 mm	16 mm	10 mm	inactive	8 mm	inactive	6 mm	6 mm						
O=C(Cl)CN1CCN(c2ccc([N+](=O)[O-])cc2F)CC1	25	30 mm	inactive	15 mm	8 mm	8 mm	15 mm	inactive	inactive						
CC(=O)OCC1=C(C(=O)O)N2C(=O)[C@@H](NS(=O)(=O)c3ccc(/N=c4/sc(-c5ccc(Cl)cc5)cn4Cc4ccccc4)cc3)[C@H]2SC1		inactive	inactive	10 mm	8 mm	inactive	22 mm	8 mm	8 mm	3.27	64				
CC(=O)OCC1=C(C(=O)O)N2C(=O)[C@@H](NS(=O)(=O)c3ccc(NC(=S)Nc4ccccc4)cc3)[C@H]2SC1		22 mm	18 mm	14 mm	10 mm	12 mm	18 mm	10 mm	8 mm						
Nc1ccc(S(=O)(=O)Cl)cc1		20 mm	10 mm	13 mm	12 mm	15 mm	18 mm	12 mm	28 mm						
CN[C@@H]1[C@H](O[C@H]2[C@H](O[C@H]3[C@H](O)[C@@H](O)[C@H](N=C(N)N)[C@@H](O)[C@@H]3N=C(N)N)O[C@@H](C)[C@]2(O)C=O)O[C@@H](CO)[C@H](O)[C@H]1O [STREPTOMYCIN]			35 mm												
CC(=O)OCC1=C(C(=O)O)N2C(=O)[C@@H](NS(=O)(=O)c3ccc(NC(=S)NCc4ccccc4)cc3)[C@H]2SC1		10 mm	16 mm	8 mm	10 mm	8 mm	15 mm	8 mm	6 mm						
O=S(=O)(Cl)c1ccc(/N=c2/sc(-c3ccc(Cl)cc3)cn2-c2ccccc2)cc1	3	22 mm	12 mm	10 mm	8 mm	8 mm	18 mm	inactive	inactive						
O=C(Nc1ccccc1)Nc1ccc(S(=O)(=O)Cl)cc1	100	15 mm	inactive	8 mm	inactive	inactive	6 mm	inactive	inactive			3.41	39.3		
CC(=O)OCC1=C(C(=O)O)N2C(=O)[C@@H](NS(=O)(=O)c3ccc(/N=C4/SC(=O)CN4Cc4ccccc4)cc3)[C@H]2SC1		18 mm	16 mm	10 mm	10 mm	8 mm	22 mm	8 mm	8 mm						
O=S(=O)(Cl)c1ccc(NC(=S)NCc2ccccc2)cc1		8 mm	17 mm	8 mm	16 mm	18 mm	30 mm	25 mm	20 mm						
CC(=O)OCC1=C(C(=O)O)N2C(=O)[C@@H](NS(=O)(=O)c3ccc(N)cc3)[C@H]2SC1	1	20 mm	12 mm	14 mm	16 mm	18 mm	20 mm	12 mm	30 mm						
O=C(NCc1ccccc1)Nc1ccc(S(=O)(=O)Cl)cc1	23	20 mm	15 mm	18 mm	16 mm	18 mm	30 mm	25 mm	20 mm						
O=S(=O)(Cl)c1ccc(/N=c2/oc(-c3ccc(Cl)cc3)cn2Cc2ccccc2)cc1	21	10 mm	12 mm	8 mm	8 mm	6 mm	18 mm	inactive	inactive						
CC(=O)OCC1=C(C(=O)O)N2C(=O)[C@@H](NS(=O)(=O)c3ccc(NC(=O)NCc4ccccc4)cc3)[C@H]2SC1		10 mm	14 mm	10 mm	10 mm	10 mm	18 mm	10 mm	8 mm						
O=C1CN(Cc2ccccc2)/C(=N\c2ccc(S(=O)(=O)Cl)cc2)S1		18 mm	12 mm	10 mm	10 mm	10 mm	18 mm	inactive	inactive						
MERCURIC CHLORIDE [listing 2 of 2 here]											76				
OC(Cn1cncn1)(Cn1cncn1)c1ccc(F)cc1F [FLUCONAZOLE]														> 25	25
CC(=O)OCC1=C(C(=O)O)N2C(=O)[C@@H](NC(=O)CN3CCN(c4ccc([N+](=O)[O-])cc4F)CC3)[C@H]2SC1		30 mm	22 mm	15 mm	8 mm	10 mm	18 mm	6 mm	inactive	2.93	24				
CC(=O)OCC1=C(C(=O)O)N2C(=O)[C@@H](NS(=O)(=O)c3ccc([N+](=O)[O-])cc3)[C@H]2SC1	28	inactive	inactive	inactive	6 mm	8 mm	23 mm	inactive			18				
